NR2E3 ag-1 – agonists of human nuclear receptor NR2E3; Q9Y5X4; GST-NR2E3/biotin-RetCOR TR-FRET, 1536-well; inhibition of corepressor binding, % at 4.78 µM; actives 0.12% (n = 320,000);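 active = percent inhibition above the cutoff of mean plus 3 SD of all tested compounds, set per screening campaign, cut at about 20% in these data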
Target sequence (Q9Y5X4 whole entry, looked up): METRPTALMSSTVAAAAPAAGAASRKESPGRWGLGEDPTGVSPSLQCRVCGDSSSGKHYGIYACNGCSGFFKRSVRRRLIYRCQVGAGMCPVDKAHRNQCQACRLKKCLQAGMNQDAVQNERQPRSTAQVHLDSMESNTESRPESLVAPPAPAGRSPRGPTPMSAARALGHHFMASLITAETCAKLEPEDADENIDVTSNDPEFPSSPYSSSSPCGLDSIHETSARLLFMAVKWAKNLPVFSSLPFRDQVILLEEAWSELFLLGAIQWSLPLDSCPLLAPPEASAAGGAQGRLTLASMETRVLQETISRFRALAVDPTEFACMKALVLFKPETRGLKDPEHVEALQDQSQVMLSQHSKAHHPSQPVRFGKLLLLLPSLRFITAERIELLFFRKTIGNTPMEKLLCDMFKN
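Test system: GST-NR2E3 and biotin-RetCOR proteins | Quantity: 1.35 nM GST-tagged NR2E3 final | Medium: Tris pH 7.5 | Also added: 7 nM biotin-RetCOR | Dosing: Compound at 4.8 µM, single dose | Timing: 5 h at 4 °C | Detection: Time-resolved FRET | Read-out basis: Percent inhibition | Benchmarks: Biotin wells as high control, 0.6% DMSO wells as low control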
NR2E3 ag-2 – activates human NR2E3 receptor. actives 0.35% (n = 360,000). CHO-S Gal4-NCOR/VP16-NR2E3 two-hybrid, luciferase. inhibition of corepressor binding, % at 3.98 µM;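 active = inhibition above the mean of all tested compounds plus 3 SD, cut at about 70% in these data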;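 also: higher means lower luciferase signal from less NR2E3 corepressor binding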
Jurkat NFkB inh – inhibitors of the PMA/ionomycin-induced NF-kB reporter in Jurkat cells; AID 435003; PMA/ionomycin-induced NF-kB luciferase reporter, luminescence; actives 0.53% (n = 330,000); inhibition, % at 4 µM; in the data active = inhibition above about 50%
MPTP block – permeability transition pore inhibition; isolated mouse mitochondria, Ca2+ swelling absorbance, 30 min; inhibition, % at 10 µM; actives 1.4% (n = 360,000); AID 602449;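 active = inhibition of 50% or more, scaled per plate between neutral and stimulator controls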
aDG glyco act – increases alpha dystroglycan glycosylation. Pro5-aDG cells, alpha-DG glycosylation AlphaScreen (IIH6); 0% Pro5, 100% B10-LARGE cell signal. activation, % at 10 µM. actives 0.22% (n = 360,000). AID 624168;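 active = activation of at least 8% versus controls, or a plate z-score of at least 8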;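 also: Pro5 are CHO cells carrying HIG-tagged alpha-DG that lacks glycosylation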
697 NFkB inh – inhibitors of the PMA/ionomycin-induced NF-kB reporter in 697 B cells | 697 B-cell NF-kB luciferase reporter, 16 h | inhibition, % at 4 µM | actives 0.33% (n = 330,000) | AID 435022; in the data active = inhibition above about 35%
Rh123 counter – Rhodamine 123 counter-screen of mitochondrial pore hits. shares compounds with MPTP block. isolated mitochondria, membrane potential, Rhodamine 123 fluorescence. inhibition, % at 10 µM. actives 78% (n = 5,000). AID 624504; in the data active = inhibition above about 22%
MPTP swell DR – MPTP inhibition, dose response swelling confirmation. actives 58% (n = 780). AID 651561. IC50, µM. shares compounds with MPTP block. isolated mitochondria swelling, absorbance; in the data active = IC50 below about 20 µM
MPTP cs DR – MPTP inhibitor counter-screen activity, dose response. shares compounds with MPTP block. actives 49% (n = 780). IC50, µM. isolated mitochondria counterscreen, fluorescence read-out. AID 651564; in the data active = IC50 below about 80 µM
Large screens that a line does not name were inactive (follow-up assays come after a bar, where shown). Sampled rows, rich in hits. Any-hit rate of the full collection: about 2.4%.

O=C(O)c1cc(N/N=C/C=C/c2ccccc2)ccc1Cl	none
Cc1cccc(NC(=O)CSc2cc(C)c(C#N)c3nc4ccccc4n23)c1	MPTP block 85 | Rh123 counter 58
COC(=O)[C@@]12C[C@@H](CC(=O)N3CCOCC3)C(=O)N(CCc3ccc(OC)c(OC)c3)C1=CCC(C)(C)C2	none (no result: NR2E3 ag-1, NR2E3 ag-2, Jurkat NFkB inh, 697 NFkB inh)
C[N+](C)(C)c1ccc(/C=N/Nc2nc(Cl)c(C#N)c(Cl)c2Cl)cc1	MPTP block 92 (no result: Jurkat NFkB inh, 697 NFkB inh) | Rh123 counter 95
O=[N+]([O-])c1ccc(O)c(CSc2nnnn2-c2ccccc2)c1	MPTP block 78 | Rh123 counter 93
O=C(CNCc1ccccc1)Nc1ccc(Oc2ccccc2)cc1	MPTP block 66 | Rh123 counter inactive | MPTP swell DR inactive | MPTP cs DR 43
COc1ccc(NC(=O)Nc2ccccc2SC)cc1	none
CN1CCN(c2nc(-c3ccccc3)c3cc(Cl)ccc3n2)CC1	MPTP block 63 | Rh123 counter inactive | MPTP swell DR 17 | MPTP cs DR 77
COC(=O)c1cccc(NC(=O)Nc2ccc(Cl)c(Cl)c2)c1	MPTP block 98.4 | Rh123 counter 70.1
O=C(NNc1ccccc1[N+](=O)[O-])Nc1cccc(Cl)c1	MPTP block 84 | Rh123 counter 85
CCCCCCc1cc2cc(/C(N)=N/NC(=O)c3ccncc3)c(=O)oc2cc1O	none
CC1(C)Cc2ccccc2-c2nc(-c3ccccc3)oc(=O)c21	MPTP block 70 | Rh123 counter inactive | MPTP swell DR 7.6 | MPTP cs DR inactive
Cc1ccc(C)c(N2CCN(C(=O)C34CC5CC(C3)CC(n3nnc(C)n3)(C5)C4)CC2)c1	none
CCN(C(=O)COC(=O)c1ccccc1SCC(=O)N1CCCC1)C1CCS(=O)(=O)C1 (stereo unspecified)	none
O=C(Nc1ccc(Cl)cc1)N[C@@H]1c2c(ccc3ccccc23)OC[C@@H]1CO	MPTP block 93 | Rh123 counter 74
COc1ccc(CNC(=O)c2sc(=O)n(Cc3ccc(C)cc3)c2C)cc1OC	none (no result: NR2E3 ag-1, Jurkat NFkB inh, 697 NFkB inh)
O=C1C=C(c2c(O)ccc3ccccc23)c2ccccc2C1=O	MPTP block 65 (no result: NR2E3 ag-1, Jurkat NFkB inh, 697 NFkB inh) | Rh123 counter 50
CCc1ccc(NC(=O)C2CCN(S(=O)(=O)c3ccc4c(c3)NC(=O)C(C)S4)CC2)cc1 (stereo unspecified)	MPTP block 98 | Rh123 counter 97
COc1cnc(SCc2c(Cl)cccc2Cl)nc1Cl	none
COc1ccccc1NC(=O)C12CC3CC(C1)CC(c1ccc(C)cc1)(C3)C2	none
O=C(CN1C(=O)C2C3CC(C(Br)C3Br)C2C1=O)Nc1ccc(C(=O)O)cc1 (stereo unspecified)	none
CC(C)c1ccc(S(=O)(=O)Nc2ccc(SC(F)F)cc2)cc1	MPTP block 72 | Rh123 counter 83
O=C1C=C(O)c2cccc(O)c2C1=O	none
CC(C)c1ccc(CNc2ccc3c(c2)ncn3C)cc1	MPTP block 56 | Rh123 counter 58
CCN(CC)C(=S)Nc1ccc(Cl)c(Cl)c1	MPTP block 71.4 | Rh123 counter 58.6
C=C(C)[C@@H]1CC=C(CN2CCC(N3CCC(C(=O)N4CCCC4)CC3)CC2)CC1	MPTP block 83 | Rh123 counter 47
COc1ccc2[nH]c3c(N4CCc5ccccc5C4)ncnc3c2c1	MPTP block 81 | Rh123 counter 70
COC(=O)c1sccc1NC(=O)Nc1ccc(Cl)c(Cl)c1	MPTP block 103.3 | Rh123 counter 106.9
Cc1ccc(-c2nnc(N3CCN(C(=O)COc4cccc(C)c4)CC3)c3ccccc23)cc1	none
O=C(Nc1ccc(C(=O)O)cc1)Nc1cccc([N+](=O)[O-])c1	MPTP block 80.7 | Rh123 counter 75.8
Cc1ccc(CN2CCc3c(OCc4ccc(F)cc4)cccc3C2=O)cc1	none
CCN1/C(=C/c2ccc3ccccc3[n+]2CCCS(=O)(=O)[O-])C=Cc2cc(C)ccc21	none (no result: NR2E3 ag-1, Jurkat NFkB inh, 697 NFkB inh)
O=C1CC(C(=O)Nc2cccc(F)c2)n2ncnc2N1 (stereo unspecified)	none
COc1ccc(CNCc2c(C(=O)N(C)C)nc3ccc(Cl)cn23)c(OC)c1	none
